From ChEMBL document CHEMBL1135898, “Synthesis and antimycobacterial activity of 6-arylpurines: the requirements for the N-9 substituent in active antimycobacterial purines” (J Med Chem, 2002)
Converted amounts (≈) assume the structure as drawn.

What was measured:
Format in all cases: functional
[1] = tested on: Mycobacterium tuberculosis; experiment: Minimum Inhibitory Concentration against drug-resistant strain resistant to Rifampin
In short: (§1)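 MICs by microplate alamar blue assay against M. tuberculosis strains resistant to isoniazid (ATCC 35822), rifampin (ATCC 35838), ethambutol, kanamycin or ciprofloxacin, drug-sensitive strain Erdman, and M. avium (ATCC 25291). MIC = minimum concentration giving 90% growth inhibition.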

[2] = tested on: Mycobacterium tuberculosis; experiment: Minimum Inhibitory Concentration against drug-resistant strain resistant to Isoniazid; in short: as §1
[3] = tested on: Mycobacterium tuberculosis; experiment: Minimum Inhibitory Concentration against drug-resistant strain resistant to Ciprofloxacin; in short: as §1
[4] = tested on: Mycobacterium tuberculosis; experiment: Minimum Inhibitory Concentration against drug-resistant strain resistant to Ethambutol; in short: as §1

Question: With Clc1nc(-c2ccco2)c2ncn(Cc3ccccc3)c2n1 as the compound, how does the MIC [1] read?
Answer: The MIC was 1.56 µg/mL (≈ 5.02 µM).

Question: And the MIC [2]?
Answer: Its MIC is 3.13 µg/mL (≈ 10.1 µM).

Question: What about the MIC [3] of the same compound?
Answer: Its MIC is under 0.39 µg/mL.

Question: And the MIC [4]?
Answer: Its MIC is under 0.39 µg/mL.
